Laboratory results: ChEMBL document CHEMBL4373680, “Small antibacterial molecules highly active against drug-resistant Staphylococcus aureus” (Medchemcomm, 2019)

How the values were obtained:
[1] = Ratio of EC50 for dog MDCK cells to MIC for vancomycin-resistant Staphylococcus aureus clinical isolate 2; format: toxicity
[2] = Ratio of EC50 for dog MDCK cells to MIC for vancomycin-resistant Staphylococcus aureus clinical isolate 1; format: toxicity
Staphylococcus aureus [3] = assay: Antibacterial activity against methicillin-resistant Staphylococcus aureus ATCC 33591 after 24 hrs by tecan plate reader analysis; format: functional; conditions: ATCC 33591, 24 h
Outline: (§1)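 Colony grown 24 h on NB agar at 37 °C, then 6 h in nutrient broth to mid-log (10⁸ CFU/mL by drop plating), diluted to 10⁵ CFU/mL in Mueller Hinton broth; added 9:1 to two-fold serial compound dilutions in MHB. Incubated 24 h, 37 °C; OD600 read. Triplicate per concentration, experiment run twice; MIC taken from the range of triplicate OD values.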

Escherichia coli = assay: Antibacterial activity against Escherichia coli MTCC 443 after 24 hrs by tecan plate reader analysis; format: functional; conditions: MTCC 443, 24 h
Outline: (§2)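 Broth microdilution MIC. Glycerol stocks grown on MacConkey agar 24 h at 37 °C, then a single colony in nutrient broth 6 h to mid-log (~10⁸ CFU/mL). Cells diluted to 10⁵ CFU/mL in Mueller Hinton broth and added to two-fold compound dilutions. Incubated 24 h at 37 °C, OD600 read. Triplicate wells, experiment run twice.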

Acinetobacter baumannii = assay: Antibacterial activity against Acinetobacter baumannii MTCC 1425 after 24 hrs by tecan plate reader analysis; format: functional; conditions: MTCC 1425, 24 h; outline: as §2
Klebsiella pneumoniae = assay: Antibacterial activity against Klebsiella pneumoniae ATCC 700603 after 24 hrs by tecan plate reader analysis; format: functional; conditions: Klebsiella pneumoniae, 700603, 24 h; outline: as §2
Pseudomonas aeruginosa = assay: Antibacterial activity against Pseudomonas aeruginosa MTCC 424 after 24 hrs by tecan plate reader analysis; format: functional; conditions: MTCC 424, 24 h; outline: as §2
[4] = Hemolytic activity in human erythrocytes after 1 hr; format: ADME, cell-based, Erythrocyte
Outline: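 Heparinized donor blood. Erythrocytes washed three times in PBS and resuspended to 5 vol%, then mixed 3:1 with compound serially diluted in water. Incubated 1 h at 37 °C and centrifuged. Supernatant A540 read; % hemolysis relative to water and 0.1 vol% Triton-X controls.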

[5] = Selectivity index, ratio of HC50 for human erythrocytes to MIC for methicillin-resistant Staphylococcus aureus ATCC 33591; format: toxicity; conditions: read-out: Selectivity Index
Staphylococcus aureus [6] = assay: Antibacterial activity against methicillin-resistant Staphylococcus aureus R3545 clinical isolate after 24 hrs by tecan plate reader analysis; format: functional; conditions: R3545, 24 h; outline: as §1
Staphylococcus aureus [7] = assay: Antibacterial activity against methicillin-resistant Staphylococcus aureus R3889 clinical isolate after 24 hrs by tecan plate reader analysis; format: functional; conditions: R3889, 24 h; outline: as §1
Staphylococcus aureus [8] = assay: Antibacterial activity against methicillin-resistant Staphylococcus aureus R3890 clinical isolate after 24 hrs by tecan plate reader analysis; format: functional; conditions: R3890, 24 h; outline: as §1
Staphylococcus aureus [9] = assay: Antibacterial activity against vancomycin-resistant Staphylococcus aureus clinical isolate 1 after 24 hrs by tecan plate reader analysis; format: functional; conditions: clinical isolate 1, 24 h; outline: as §1
Staphylococcus aureus [10] = assay: Antibacterial activity against vancomycin-resistant Staphylococcus aureus clinical isolate 4 after 24 hrs by tecan plate reader analysis; format: functional; conditions: clinical isolate 4, 24 h; outline: as §1
MDCK = assay: Cytotoxicity against dog MDCK cells after 24 hrs by alamar blue assay; format: cell-based; conditions: Canis lupus familiaris
Outline: (§3)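 About 10⁴ cells/well in DMEM with 10% FBS. Medium replaced with two-fold compound dilutions and incubated 24 h at 37 °C, 5% CO₂. Alamar Blue added for a further 4 h, absorbance 570 nm (600 nm reference). Viability normalized to untreated and 0.1% Triton-X wells. Triplicates; sigmoidal fit gives the 50% viability concentration.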

A549 = assay: Cytotoxicity against human A549 cells after 24 hrs by alamar blue assay; format: cell-based; conditions: A549, 24 h; outline: as §3
Staphylococcus aureus [11] = assay: Bactericidal activity against planktonic phase of methicillin-resistant Staphylococcus aureus ATCC 33591 assessed as log reduction in bacterial colony forming units at 16 ug/ml incubated for 2 hrs followed by plating on agar plate for 24 hrs by time-kill kinetic assay; format: functional
Outline: (§4)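 Time-kill: 6 h mid-log culture diluted to 10⁵ CFU/mL in MHB, incubated at 37 °C with compound at […]; 0.9% saline control. Aliquots at 1, 2, 4, 6, 8 and 12 h ten-fold diluted in saline, plated on NB agar 24 h at 37 °C; colonies counted, log scale.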

Staphylococcus aureus [12] = assay: Bactericidal activity against planktonic phase of methicillin-resistant Staphylococcus aureus R3545 assessed as log reduction in bacterial colony forming units at 16 ug/ml incubated for 4 hrs followed by plating on agar plate for 24 hrs by time-kill kinetic assay; format: functional; outline: as §4
Staphylococcus aureus [13] = assay: Bactericidal activity against planktonic phase of methicillin-resistant Staphylococcus aureus ATCC 33591 assessed as bacterial killing at 32 ug/ml incubated for 1 hr followed by plating on agar plate for 24 hrs by time-kill kinetic assay relative to control; format: functional; outline: as §4
Staphylococcus aureus [14] = assay: Bactericidal activity against planktonic phase of methicillin-resistant Staphylococcus aureus R3545 assessed as bacterial killing at 32 ug/ml incubated for 1 hr followed by plating on agar plate for 24 hrs by time-kill kinetic assay relative to control; format: functional; outline: as §4
Staphylococcus aureus [15] = assay: Induction of membrane permeabilization in Staphylococcus aureus ATCC 33591 assessed as increase in fluorescence intensity measured upto 28 mins by propidium iodide staining based fluorescence spectroscopic technique; format: functional, organism-based
Outline: (§5)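 Mid-log MRSA washed in 5 mM HEPES and resuspended in 1:1 HEPES (5 mM) and glucose (5 mM). Propidium iodide added at 10 µM final. Baseline fluorescence (ex 535/em 617 nm) read 4 min, compound in water added, read to 28 min. Water control; triplicates averaged.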

Staphylococcus aureus [16] = assay: Induction of membrane permeabilization in Staphylococcus aureus R3545 assessed as increase in fluorescence intensity measured upto 28 mins by propidium iodide staining based fluorescence spectroscopic technique; format: functional, organism-based; outline: as §5
Staphylococcus aureus [17] = assay: Induction of membrane depolarization in Staphylococcus aureus ATCC 33591 assessed as increase in fluorescence intensity measured upto 28 mins by DiSC3 staining based fluorescence spectroscopic technique; format: functional, organism-based
Outline: (§6)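 Mid-log MRSA washed in 5 mM HEPES pH 7.4 and resuspended in 1:1:1 HEPES (5 mM), glucose (5 mM) and KCl (100 mM). Loaded with DiSC3(5) at 2 µM final, 30 min in the dark. Baseline fluorescence (ex 622/em 670 nm) read 4 min, compound added, monitored to 28 min. Water control; triplicates averaged.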

Staphylococcus aureus [18] = assay: Induction of membrane depolarization in Staphylococcus aureus R3545 assessed as increase in fluorescence intensity measured upto 28 mins by DiSC3 staining based fluorescence spectroscopic technique; format: functional, organism-based; outline: as §6
[19] = Ratio of EC50 for human A549 cells to MIC for vancomycin-resistant Staphylococcus aureus clinical isolate 1; format: toxicity
[20] = Ratio of EC50 for human A549 cells to MIC for vancomycin-resistant Staphylococcus aureus clinical isolate 2; format: toxicity

`CCCCCCCCNC(=O)C[N+](C)(CCO)CCCCCC[N+](C)(CCO)CC(=O)NCCCCCCCC.[Br-].[Br-]` (stereo unspecified) showed a selectivity ratio [1] of 22, a selectivity ratio [2] of 22 and an MIC (Staphylococcus aureus [3]) of 1 to 2 mg/L. For the same molecule, the MIC (Escherichia coli) was 4 to 8 mg/L, the MIC (Acinetobacter baumannii) was 16 mg/L and the MIC (Klebsiella pneumoniae) was 32 mg/L. The MIC (Pseudomonas aeruginosa) was 16 mg/L, the HC50 at 1 h [4] was 222 µg/mL and the selectivity ratio [5] was 222. The MIC (Staphylococcus aureus [6]) was 1 to 2 mg/L, the MIC (Staphylococcus aureus [7]) was 1 mg/L and the MIC (Staphylococcus aureus [8]) was 4 mg/L. It also gave an MIC (Staphylococcus aureus [9]) of 2 mg/L, an MIC (Staphylococcus aureus [10]) of 2 mg/L and an EC50 (MDCK) of 45 mg/L. The EC50 (A549) was 44 mg/L, the Activity (Staphylococcus aureus [11]) was 5.4 log10CFU/ml and the Activity (Staphylococcus aureus [12]) was 5.6 log10CFU/ml. For the same molecule, the Activity (Staphylococcus aureus [13]) was 100%, the Activity (Staphylococcus aureus [14]) was 100% and the Activity (Staphylococcus aureus [15]) was “Dose-dependent effect”. The Activity (Staphylococcus aureus [16]) was “Dose-dependent effect”, the Activity (Staphylococcus aureus [17]) was “Dose-dependent effect” and the Activity (Staphylococcus aureus [18]) was “Dose-dependent effect”. For the same molecule, the selectivity ratio [19] was 22 and the selectivity ratio [20] was 22.
